Experimental data from ChEMBL document CHEMBL4706729, “Discovery of the First Orally Available, Selective K1.1 Inhibitor: In Vitro and In Vivo Activity of an Oxadiazole Series” (ACS Med Chem Lett, 2021).

Columns and labels:
[1] = Metabolic stability in human liver microsomes assessed as intrinsic clearance
[2] = Lipophilicity, log D of compound; format: physicochemical; settings: octanol/water
[3] = Free drug concentration in wildtype CD-1 mouse brain at 150 mg/kg, sc; settings: in vivo
[4] = Half life in CD-1 mouse at 0.5 mg/kg, iv; format: ADME, organism-based; settings: in vivo
Summary of the method: (§1)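 CD-1 mice given a single 0.5 mg/kg IV dose in 10% DMSO, 10% Solutol, 80% water. Clearance, Vdss and half-life derived from plasma concentration–time data.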

[5] = Clearance in CD-1 mouse at 0.5 mg/kg, iv; format: ADME, organism-based; settings: in vivo
Summary of the method: as §1

[6] = Free drug concentration in mouse brain harboring Kcnt1 L/L mutant at 30 mg/kg, sc; format: ADME, organism-based; settings: in vivo
[7] = Volume of distribution at steady state in CD-1 mouse at 0.5 mg/kg, iv; format: ADME, organism-based; settings: in vivo, read-out: Vdss
Summary of the method: as §1

[8] = Oral bioavailability in CD-1 mouse at 30 mg/kg; format: ADME, organism-based; settings: in vivo

SMILES | CLint [1] | logD [2] | further results
C[C@H](NC(=O)c1cc(C(F)(F)F)nn1C)c1nc(-c2ccnc(C(F)F)c2)no1 | < 9.6 µL/min/mg | 3.4 | 
COc1cc(-c2noc([C@H](C)NC(=O)c3cc(C(F)(F)F)nn3C)n2)cc(C)n1 | 10 µL/min/mg | 4.4 | 
C[C@H](NC(=O)c1cc(C(F)(F)F)nn1C)c1nc(-c2ccnc(C3CC3)c2)no1 | < 9.6 µL/min/mg | 4.1 | 
C[C@H](NC(=O)c1cc(C(F)(F)F)nn1C)c1nc(-c2ccnc(N3CCCC3)c2)no1 | 48 µL/min/mg | 4.2 | 
COCc1cc(-c2noc([C@H](C)NC(=O)c3cc(C(F)(F)F)nn3C)n2)ccn1 | < 9.6 µL/min/mg | 3 | 
COC(C)(C)c1cc(-c2noc([C@H](C)NC(=O)c3cc(C(F)(F)F)nn3C)n2)ccn1 | 21 µL/min/mg | 3.8 | 
C[C@H](NC(=O)c1cc(C(F)(F)F)nn1C)c1nc(-c2ccnc(C(F)(F)F)c2)no1 | < 9.6 µL/min/mg | 3.6 | Drug uptake [3]: 1204 nM; half-life [4]: > 20 h; clearance [5]: 2 mL/min/kg; Drug uptake(free) [6]: 270 nM; Vd [7]: 1.88 L/kg; bioavailability [8]: 100%

The next lines start with results.

CLint [1] | logD [2] | SMILES | further results
< 9.6 µL/min/mg | 3.4 | COc1cc(-c2noc([C@H](C)NC(=O)c3cc(C(F)(F)F)nn3C)n2)ccn1 | 
28 µL/min/mg | 3.4 | CNc1cc(-c2noc([C@H](C)NC(=O)c3cc(C(F)(F)F)nn3C)n2)ccn1 | 
56 µL/min/mg | 3.9 | C[C@H](NC(=O)c1cc(C(F)(F)F)nn1C)c1nc(-c2ccnc(N(C)C)c2)no1 | 
< 9.6 µL/min/mg | 3.3 | Cc1cc(-c2noc([C@H](C)NC(=O)c3cc(C(F)(F)F)nn3C)n2)ccn1 | 
